Laboratory results from ChEMBL document CHEMBL4190227, “Syntheses, toxicities and anti-inflammation of H2S-donors based on non-steroidal anti-inflammatory drugs” (Eur J Med Chem, 2017).

Columns and labels:
Danio rerio [1] = species on record: Danio rerio; assay: Toxicity in AB zebrafish embryo assessed as bent spine at 0.5 uM measured at 96 hrs post fertilization by stereoscopic dissecting light microscopic analysis; assay type: organism-based; settings: in vivo
Method in brief: (§1)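 AB embryos exposed from 4 hpf through 96 hpf to compound or DMF vehicle (1:1000); malformations scored at 96 hpf under stereoscopic dissecting microscope; 100 embryos per group in three replicates; three independent experiments, mean ± SD.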

Danio rerio [2] = assay: Toxicity in AB zebrafish embryo assessed as pericardial edema at 0.5 uM measured at 96 hrs post fertilization by stereoscopic dissecting light microscopic analysis; assay type: organism-based; settings: in vivo; method in brief: as §1
Danio rerio [3] = species on record: Danio rerio; assay: Toxicity in AB zebrafish embryo assessed as rate of embryo malformation at 20 uM measured at 96 hrs post fertilization by stereoscopic dissecting light microscopic analysis relative to DMF; assay type: organism-based; settings: in vivo; method in brief: as §1
[4] = Toxicity in AB zebrafish embryo assessed as percentage of embryos alive at 5 to 10 uM measured at 120 hrs post fertilization by dissecting light microscopic analysis relative to DMF; assay type: organism-based, Danio rerio; settings: read-out: Activity
Method in brief: (§2)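 Wild-type AB zebrafish embryos, collected within 1 h of lights-on and washed in E3 medium, were exposed one embryo per well in 200 μL test solution, with plates sealed against evaporation. There were 100 embryos per group, split into three replicate groups. Mortality was recorded at 24–168 hpf. DMF vehicle (1:1000) served as control. Results are mean ± SD of three replicates.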

[5] = Drug degradation in phosphate buffer assessed as H2S release by measuring test compound half life at 40 uM measured every 5 mins in presence of TECP by UV-Vis spectrometry; assay type: physicochemical
Method in brief: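 Sulfide release at 37.5 °C: donor (40 mM THF stock) added to pH 7.4 phosphate buffer with 1.0 mM TECP; aliquots taken every 5 min into methylene blue cocktail (zinc acetate, N,N-dimethyl-1,4-phenylenediamine, FeCl3 in HCl), A670 read 15 min later; H2S from Na2S calibration curve; concentration vs time curve; four independent experiments.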

[6] = (§3) Cytotoxicity against mouse RAW264.7 cells assessed as cell viability at 10 to 100 uM treated for 24 hrs in absence of LPS by MTT assay; assay type: cell-based; settings: RAW264.7 cells, read-out: Activity
Method in brief: (§4)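 Macrophages in high-glucose DMEM + 10% heat-inactivated FBS, 2 mM glutamine, 37 °C, 5% CO2; exposed 24 h to 10, 50, 100 μM with or without LPS 1 μg/mL; MTT added 4 h, formazan dissolved in DMSO, A570, expressed as % of control; four independent experiments.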

RAW264.7 [7] = assay: Antiinflammatory activity in mouse RAW264.7 cells assessed as increase in IL10 levels at 100 uM measured after 24 hrs in absence of LPS by ELISA relative to control; assay type: functional
Method in brief: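 Macrophages exposed 24 h to 10, 50, 100 μM without LPS; lysates (RIPA, 12,000×g spin) normalised by BCA to 0.1 mg/mL protein; IL-10 measured by mouse-specific sandwich ELISA kit; four independent experiments, mean ± SD.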

RAW264.7 [8] = assay: Antiinflammatory activity in mouse RAW264.7 cells assessed as increase in LPS-induced IL10 levels at 100 uM incubated for 24 hrs post LPS induction by ELISA relative to control; assay type: functional
Method in brief: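 LPS (1 μg/mL) for 4 h, then compound at 10, 50, 100 μM for 24 h; cells lysed in RIPA, spun 12,000×g 10 min, protein normalised by BCA to 0.1 mg/mL; target (TNF-α, HO-1, IL-10 or COX-2) quantified by sandwich ELISA kit with mouse-specific polyclonal antibodies; four independent experiments.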

Danio rerio [9] = species on record: Danio rerio; assay: Toxicity in AB zebrafish embryo assessed as embryonic spontaneous movement frequencies per minute at 5 uM measured at 24 hrs post fertilization by stereoscopic dissecting light microscopic analysis (reference value: 15.9 /min); assay type: organism-based; settings: in vivo
Method in brief: (§5)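 AB embryos exposed from 4 to 24 hpf to compound (0.5–20 μM) or DMF vehicle (1:1000); ten embryos per group chosen randomly; spontaneous movement recorded under stereoscopic dissecting microscope, frequency per min counted at 24 hpf; three independent experiments, mean ± SD.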

Danio rerio [10] = species on record: Danio rerio; assay: Toxicity in AB zebrafish embryo assessed as embryonic spontaneous movement frequencies per minute at 20 uM measured at 24 hrs post fertilization by stereoscopic dissecting light microscopic analysis (reference value: 15.9 /min); assay type: organism-based; settings: in vivo; method in brief: as §5
[11] = Toxicity in AB zebrafish embryo assessed as percentage of embryos alive at 10 uM measured at 120 hrs post fertilization by dissecting light microscopic analysis relative to DMF; assay type: organism-based, Danio rerio; settings: read-out: Activity; method in brief: as §2
RAW264.7 [12] = assay: as §3; assay type: cell-based; settings: raw264.7, 24 h, 100 µM; method in brief: as §4

Structure (SMILES)	Activity (Danio rerio [1])	Activity (Danio rerio [2])	Activity (Danio rerio [3]) [%]	survival at 120 h, up to 10 µM [4] [%]	half-life at 40 µM [5] [min]	viability at 24 h, up to 100 µM [6] [%]	fold change (FC) (RAW264.7 [7])	fold change (FC) (RAW264.7 [8])	Activity (Danio rerio [9]) [min⁻¹]	Activity (Danio rerio [10]) [min⁻¹]	survival at 120 h, 10 µM [11] [%]	Activity (RAW264.7 [12])
CC(C)Cc1ccc(C(C)C(=O)Oc2ccc(C(N)=S)cc2)cc1 (configuration not stated)	Toxic	Toxic	5	60	20.1	70 to 110						
CC(=O)Nc1ccc(OC(=O)CCCCC2CCSS2)cc1 (configuration not stated)							3	3	14.1	12.2	51	Non-Toxic
